One data set concerns the target T1, Monoglyceride lipase (Homo sapiens, UniProt Q99685).
T1 sequence (Q99685 whole entry): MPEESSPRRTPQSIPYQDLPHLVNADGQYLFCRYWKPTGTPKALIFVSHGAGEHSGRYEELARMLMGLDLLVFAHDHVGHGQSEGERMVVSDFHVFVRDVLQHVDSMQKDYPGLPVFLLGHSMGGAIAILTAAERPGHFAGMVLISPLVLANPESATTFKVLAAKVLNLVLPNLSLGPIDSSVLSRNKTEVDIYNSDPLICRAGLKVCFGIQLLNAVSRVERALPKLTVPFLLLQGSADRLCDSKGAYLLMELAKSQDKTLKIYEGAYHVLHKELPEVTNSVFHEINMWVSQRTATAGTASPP
Briefly: Inhibition of human recombinant MAGL using 7-HCA as substrate preincubated for 30 mins followed by substrate addition measured after 60 mins by fluorescence assay. In a few lines:
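Reaction started with 7-HCA (5 μM final), run 60 min, fluorescence Ex/Em 340/465. Percent inhibition versus no-compound and full-inhibition controls; IC50 from four-parameter fit.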

Data set [1] is described as follows: Lipophilicity, log D of the compound. In kind it is physicochemical. The conditions noted are these: octanol/water.
In data set [2] the target is T2, Monoglyceride lipase (Homo sapiens) (UniProt Q99685).
T2 sequence (whole entry): T1 sequence (Q99685 whole entry)
Briefly: Ratio of Kinact to Ki for human recombinant MAGL using 7-HCA as substrate after 60 mins by fluorescence assay. In a few lines:
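Run as the MAGL 7-HCA assay, but substrate added with no preincubation (T = 0), fluorescence read every minute at decreasing compound concentrations to give progress curves. kobs from each curve; kinact/KI from a plot of kobs against compound concentration.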

The target of data set [3] is T3, Fatty-acid amide hydrolase 1 (Homo sapiens, UniProt O00519).
T3 sequence (O00519 whole entry): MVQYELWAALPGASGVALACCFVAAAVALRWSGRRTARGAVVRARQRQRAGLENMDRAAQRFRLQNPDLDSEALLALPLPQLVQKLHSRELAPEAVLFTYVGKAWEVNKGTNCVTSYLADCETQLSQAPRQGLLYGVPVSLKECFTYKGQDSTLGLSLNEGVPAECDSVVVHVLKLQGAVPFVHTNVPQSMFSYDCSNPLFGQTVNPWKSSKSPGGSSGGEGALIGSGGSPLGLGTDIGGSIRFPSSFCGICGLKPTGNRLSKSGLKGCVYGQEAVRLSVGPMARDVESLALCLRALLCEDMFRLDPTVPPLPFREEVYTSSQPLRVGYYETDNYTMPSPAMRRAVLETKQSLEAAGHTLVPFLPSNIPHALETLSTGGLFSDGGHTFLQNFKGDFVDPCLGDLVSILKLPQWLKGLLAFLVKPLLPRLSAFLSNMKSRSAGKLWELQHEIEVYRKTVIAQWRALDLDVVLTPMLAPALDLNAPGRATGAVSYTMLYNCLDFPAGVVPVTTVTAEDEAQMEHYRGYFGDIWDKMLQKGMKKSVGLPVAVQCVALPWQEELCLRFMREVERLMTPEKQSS
Briefly: Inhibition of human recombinant FAAH using arachidonoyl-AMC as substrate preincubated for 30 mins followed by substrate addition measured after 60 mins by fluorescence assay. In a few lines:
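Human recombinant FAAH (0.0125 unit final) in 50 mM Tris pH 9.0, 1 mM EDTA, preincubated 30 min at room temperature with compound (final 30 μM–0.3 nM). Arachidonoyl-AMC added (5 μM final), reaction run 60 min, fluorescence Ex/Em 355/460. Percent inhibition versus no-compound and full-inhibition controls.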

The results in this text go back to ChEMBL document CHEMBL4028902, “Azetidine and Piperidine Carbamates as Efficient, Covalent Inhibitors of Monoacylglycerol Lipase” (J Med Chem, 2017).

In general, IC50 refers to the midpoint of a concentration-inhibition curve. One may read the logD as the decadic logarithm of the distribution of all forms, ionised or not, between an organic phase and buffer at a given pH. A low value points to lower lipophilicity. Consider `O=C(OC(C(F)(F)F)C(F)(F)F)N1CC(c2nc(-c3ccccc3)no2)C1`, for which the concentration for half-maximal inhibition (IC50) was found to be 0.38 nM on Monoglyceride lipase and 420 nM in data set [3]. The same molecule yielded a logD in data set [1] of 4.2. The Ratio in data set [2] was determined as 840000 M⁻¹ s⁻¹.
Take `O=C(OC(C(F)(F)F)C(F)(F)F)N1CC(c2ccn(-c3ccc(F)c(F)c3)n2)C1`: the IC50 on Monoglyceride lipase amounted to 0.18 nM; in data set [3] it was 670 nM. The logD in data set [1] is 4.6. For the same molecule, in data set [2], the Ratio was 978000 M⁻¹ s⁻¹.
The matching figures for `O=C(OC(C(F)(F)F)C(F)(F)F)N1CC(c2ccn(Cc3ccccc3)n2)C1`: 0.41 nM, 160 nM, 4.4 and 791000 M⁻¹ s⁻¹.
In the case of `Cn1ccc(C2CN(C(=O)OC(C(F)(F)F)C(F)(F)F)C2)n1`, the half-maximal inhibitory concentration (IC50) at Monoglyceride lipase is 39 nM; in data set [3], over 20000 nM. The pH-dependent lipophilicity (logD) in data set [1] was 2.4. Besides, in data set [2], the Ratio is 4050 M⁻¹ s⁻¹.
Regarding `O=C(OC(C(F)(F)F)C(F)(F)F)N1CC(c2cc(-c3ccccc3)n(-c3ccccc3)n2)C1`, the IC50 on Monoglyceride lipase was 0.3 nM; in data set [3] it was 490 nM. For the same molecule, the logD in data set [1] amounted to 5.7. In addition, in data set [2], the Ratio was 293000 M⁻¹ s⁻¹.
Consider `O=C(OC(C(F)(F)F)C(F)(F)F)N1CC(c2ccn(C3CCOCC3)n2)C1`, for which the concentration for half-maximal inhibition (IC50) on Monoglyceride lipase was determined as 1.9 nM; in data set [3], 9400 nM. Further, the pH-dependent lipophilicity (logD) in data set [1] amounted to 3.2. Moreover, the Ratio in data set [2] came out at 102000 M⁻¹ s⁻¹.
Turning to `O=C(OC(C(F)(F)F)C(F)(F)F)N1CC(c2ccnc(N3CCOCC3)n2)C1`, the results for the concentration for half-maximal inhibition (IC50) (at Monoglyceride lipase; in data set [3]) were 1.9 nM and over 30000 nM, respectively. The molecule further returned a logD in data set [1] of 3. Further, the Ratio in data set [2] worked out at 121000 M⁻¹ s⁻¹.
The corresponding values for `O=C(OC(C(F)(F)F)C(F)(F)F)N1CC(N2CCN(c3ncccn3)CC2)C1` are 3.2 nM, 2500 nM, 2.9 and 18000 M⁻¹ s⁻¹.
The matching figures for `O=C(OC(C(F)(F)F)C(F)(F)F)N1CC(c2ccn(-c3cnccn3)n2)C1`: 0.74 nM, 1100 nM, 2.8 and 329000 M⁻¹ s⁻¹.
